Data set [1] has as its target T1, mitochondrial calcium uniporter (MCU) (Homo sapiens, UniProt Q8NE86).
T1 sequence (Q8NE86 51-351): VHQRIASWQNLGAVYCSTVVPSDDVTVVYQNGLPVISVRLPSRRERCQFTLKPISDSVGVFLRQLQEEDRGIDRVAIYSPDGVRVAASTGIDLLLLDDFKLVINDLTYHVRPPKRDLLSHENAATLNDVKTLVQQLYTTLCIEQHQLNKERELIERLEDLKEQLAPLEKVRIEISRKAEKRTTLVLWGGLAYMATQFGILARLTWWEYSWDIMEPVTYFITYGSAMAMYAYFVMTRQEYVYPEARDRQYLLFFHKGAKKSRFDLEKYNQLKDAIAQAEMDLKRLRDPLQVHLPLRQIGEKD
T1 sequence (Q9H4I9 48-107 partner limits assumed): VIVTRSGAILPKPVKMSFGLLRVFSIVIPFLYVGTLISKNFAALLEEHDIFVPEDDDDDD
The experiment in a line: mCa2+ uptake inhibition in digitonin-permeabilized HEK293T cells. Type of data set: cell-based. In a few lines:
(§1)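 Trypsinised cells permeabilised on ice for 15 min in KCl buffer (HEPES, pH 7.2) with 80 μM digitonin and 1 μM thapsigargin. Resuspended with 1 μM Calcium Green-5N and 2 mM succinate (HeLa 5 × 10^6, HEK293T 1 × 10^7 cells mL−1). Complex equilibrated ~200 s at room temperature, then CaCl2 added (HeLa 10, HEK293T 20 μM). Read ex 488/em 528 every 5 s. Rate from exponential time constant vs untreated; Hill IC50; three biological replicates ± SD.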

For data set [2], the target named is T1, mitochondrial calcium uniporter (MCU). The data set can be described thus: mCa2+ uptake inhibition in digitonin-permeabilized HeLa cells. Type of data set: cell-based. The conditions noted are these: for mCa2+ uptake inhibition compared to untreated cells: 25 μM complex, digitonin-permeabilized HeLa cells. In a few lines:
as §1

The nature of data set [3]: Cytotoxicity, MTT assay, HeLa cells. Type of data set: cell-based. Conditions: human. In a few lines:
(§2)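 Cells seeded at ~4000 per well and left overnight, then exposed to a range of complex concentrations in medium for 72 h. MTT was added at 1 mg mL−1 in FBS-free DMEM for 3 h, and formazan was dissolved in 8:1 DMSO/glycine buffer (pH 10) for absorbance. Viability was normalised to untreated cells (100%), with Hill fit for IC50. Three independent trials ± SD.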
Background: Formazan colour is commonly taken as a measure of viable cells.

The nature of data set [4]: Cytotoxicity, MTT assay, HEK293T cells. It counts as cell-based. The conditions noted are these: human. An outline of the steps:
as §2

The subject of data set [5] is HEK293T cells. The data set can be described thus: Mitochondrial membrane potential via JC-1 assay, HEK293T cells. It counts as cell-based. Conditions: 50 μM, 24 h. In a few lines:
(§3)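 About 1 × 10^5 cells on glass-bottomed dishes, left overnight, then exposed to complex (50 μM) for 24 h at 37 °C. Loaded with 10 μM JC-1 for 30 min in the dark at 37 °C, washed, and imaged in PBS with green (monomer) and red (J-aggregate) filter sets. The positive control was 50 μM CCCP in PBS. Red/green CTCF came from ≥8 cells, normalised to untreated (=1). Three trials ± SD.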

Data set [6] concerns the target T1, mitochondrial calcium uniporter (MCU). The data set can be described thus: Mitochondrial Ca2+ uptake in intact HeLa cells using Rhod 2-AM. Type of data set: cell-based. Conditions: 50 μM, 2 h, 37 °C, histamine 100 μM. An outline of the steps:
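About 1 × 10^5 HeLa cells left overnight, then exposed to complex (50 μM) in DMEM/10% FBS for 2 h at 37 °C. Loaded with 2 μM Rhod 2-AM in extracellular medium (1 mM CaCl2, 10 mM glucose, BSA, Pluronic F127) for 30 min in the dark at room temperature. Then 30 min dye-free, 15 min at 37 °C. Confocal imaging, ex 561/em 568–712 nm: ~30 s baseline, then histamine (100 μM), frames every 3 s. Per-cell CTCF expressed as F/F0.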

Data set [7] concerns HeLa cells. The data set can be described thus: Mitochondrial membrane potential via JC-1 assay, HeLa cells. It counts as cell-based. The conditions noted are these: 50 μM, 24 h. An outline of the steps:
as §3

For data set [8], the target named is T1, mitochondrial calcium uniporter (MCU). Conditions: ref [35],[37],[39],[36]; cited from earlier work.
Data set [9] shares this target. Conditions: read-out: mCa2+ uptake inhibition IC50 HeLa, permeabilized HeLa cells, cited from earlier work.
For data set [10] the target is unchanged. The conditions noted are these: read-out: mCa2+ uptake inhibition IC50 HEK293T; permeabilized HEK293T cells; ref [36]; cited from earlier work.

Here are results for eleven compounds from PMC10449033 (European journal of inorganic chemistry, 2023).

The IC50 is the concentration needed to halve the response being measured. For orientation: viability means a per cent measure of how many cells are alive, often set against a control. Low readings indicate more harm to the cells, high ones less harm to the cells.

Read-outs that look alike come from different tables or passages of the source.

Turning to `O=[N+]([O-])C12CNCCNCC([N+](=O)[O-])(CNCCNC1)CNCCNC2.[Co+3]` [Compound 1, [Co(diNOsar)]^3+], the results for the IC50 in data set [1] and in data set [2] were 7.98 ± 0.37 µM and 6.05 ± 0.48 µM, respectively.
Regarding `NC12CNCCNCC(N)(CNCCNC1)CNCCNC2.[Co+3]` [Compound 2, [Co(diAMsar)]^3+], the viability at 72 h, 1000 µM in data set [3] and in data set [4] was 40% in each case. The IC50 in data set [1] and in data set [2] was above 25 µM in each case.
Turning to `CC(CNCCN)(CNCCN)CNCCN.[Co+3]` [Compound 3, [Co(sen)]^3+], the “depolarization of the mitochondrial membrane potential (JC-1)” value in data set [5] and in data set [7] was “did not lead to depolarization” throughout. Besides, the values for the IC50 in data set [1] and in [2] were 0.18 ± 0.02 µM and 0.16 ± 0.02 µM, respectively. Besides, in data set [6], the “inhibition of histamine-induced mCa2+ uptake in intact cells” value (shortened to “inhibition … in intact cells”) is given as “statistically significant decrease in mCa^2+ uptake”. For the same compound, the “mCa2+ uptake inhibition compared to untreated cells” value in [2] is given as “completely abolish mCa^2+ uptake”.
In the case of `CC12CNCCNCC([N+](=O)[O-])(CNCCNC1)CNCCNC2.[Co+3]` [Compound 4, [Co(MeNOsar)]^3+], the IC50 in [1] came out at 2.73 ± 0.2 µM. For the same compound, in data set [2], the IC50 turned out to be 2.91 ± 0.26 µM and the “mCa2+ uptake inhibition compared to untreated cells” value is on record as “comparable to that of 1”.
Consider `CCOC(=O)C12CNCCNCC(C)(CNCCNC1)CNCCNC2=O.[Co+3]` [Compound 5, [Co(CO2Et,Mesar)]^2+], for which the IC50 in [1] and in data set [2] was above 25 µM throughout.
`CC12CNCCNCC(C(=O)O)(CNCCNC1)C(=O)NCCNC2.[Co+3]` [Compound 6, [Co(CO2H,Mesar)]^2+]: the IC50 in [1] and in [2] was above 25 µM throughout.
Regarding `N.N.N.N.N.N.N.N.[Cl][Ru+3].[N-]=[Ru][Cl]` [Ru265], the “inhibition of MCU-mediated mCa2+ uptake in intact HeLa cells” value in [8] is listed as “able to inhibit”. Further, the “inhibition … in intact cells” value in data set [6] is “significantly diminish mCa^2+ uptake”.
As to `N.N.N.N.N.N.N.N.[Cl][Ru+3].[NH]=[Ru][Cl]` [Ru265], the 50% inhibitory concentration (IC50) in data set [9] (ref [36]) is 0.0039 ± 0.001 µM; in [10], 0.0086 ± 0.0022 µM.
As for `NCCN.NCCN.NCCN.[Co+3]` [[Co(en)3]^3+], the results for the IC50 in [9] (ref [36]) and in data set [10] were 0.115 ± 0.013 µM and 0.076 ± 0.01 µM, respectively. Besides, in data set [6], the “inhibition … in intact cells” value is reported as “cannot”.
On to Os245, for which the “inhibition of MCU-mediated mCa2+ uptake in intact HeLa cells” value in data set [8] is “able to inhibit”. Moreover, the IC50 in data set [9] (ref [39]) is 0.103 ± 0.03 µM.
With Os245′, in data set [9] (ref [39]), the IC50 is 0.0023 ± 0.0008 µM.
